Consider eight compounds from ChEMBL document CHEMBL1123282, “Antiinflammatory activity of substituted 6-hydroxypyrimido[2,1-f]purine-2,4,8(1H,3H,9H)-triones. Atypical nonsteroidal antiinflammatory agents” (J Med Chem, 1986).

The subject of test [1] is Rattus norvegicus. In words: Compound was tested in vivo for antiinflammatory activity against chronic adjuvant arthritic rat by prophylactic inhibition 2 degree paw after peroral administration of 36 mg/kg of dose. The test is classed as functional. To be noted: route oral.
The test system of test [2] is Rattus norvegicus. The test is described as follows: Compound was tested in vivo for antiinflammatory activity against chronic adjuvant arthritic rat by prophylactic inhibition 1 degree paw after peroral administration of 36 mg/kg of dose. The test is classed as functional. To be noted: route oral.
For test [3], the target named is Cyclooxygenase (Rattus norvegicus) (UniProt P35355+Q63921). The test is described as follows: In vitro inhibitory activity against Prostaglandin G/H synthase in rat neutrophils at a dose of 50 uM.
For test [4], the system named is Rattus norvegicus. The test is described as follows: In vivo antiinflammatory activity against rats by RPAR(reverse passive Arthus reaction) synovitis method. The test is classed as functional. Also noted: concentration or dose not given beside the values. In outline: (§1)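 Lewis rats, oral drug or placebo 1 h before iv BSA (2.28 mg in saline), then intraarticular rabbit anti-BSA (0.54 mg) into one knee and saline into the other, under light anesthesia. Second oral dose at 3 h; the total of both doses is the calculated dose. About 17 h after induction, subpatellar tissue with synovium is excised and weighed. Response is antibody-minus-saline knee weight, tested by analysis of variance.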

For test [5], the target named is T1, Polyunsaturated fatty acid 5-lipoxygenase (Rattus norvegicus) (UniProt P12527).
T1 sequence (whole entry): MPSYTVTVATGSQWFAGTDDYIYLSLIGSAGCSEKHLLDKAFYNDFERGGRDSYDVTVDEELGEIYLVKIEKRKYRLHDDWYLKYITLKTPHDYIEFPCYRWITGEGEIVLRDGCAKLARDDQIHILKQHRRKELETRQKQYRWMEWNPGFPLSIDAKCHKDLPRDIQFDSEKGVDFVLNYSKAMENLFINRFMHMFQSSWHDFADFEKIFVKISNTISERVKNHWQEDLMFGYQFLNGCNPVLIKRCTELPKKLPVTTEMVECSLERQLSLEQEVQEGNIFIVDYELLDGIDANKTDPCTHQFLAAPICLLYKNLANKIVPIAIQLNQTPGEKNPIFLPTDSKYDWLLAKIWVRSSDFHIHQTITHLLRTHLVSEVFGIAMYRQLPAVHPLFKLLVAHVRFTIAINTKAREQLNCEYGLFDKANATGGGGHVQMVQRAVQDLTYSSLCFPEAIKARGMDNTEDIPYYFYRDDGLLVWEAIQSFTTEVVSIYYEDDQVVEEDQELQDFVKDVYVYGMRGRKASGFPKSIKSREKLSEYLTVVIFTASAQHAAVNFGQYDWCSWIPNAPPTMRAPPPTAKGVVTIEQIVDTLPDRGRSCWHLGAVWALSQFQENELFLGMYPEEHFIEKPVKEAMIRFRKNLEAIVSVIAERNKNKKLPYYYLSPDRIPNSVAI
The test is described as follows: In vitro inhibitory activity against Lipoxygenase in rat neutrophils at a dose of 50 uM. In outline: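 Neutrophils come from the 4 h pleural exudate of male Wistar-Lewis rats given iv BSA plus intrapleural rabbit anti-BSA IgG. Cells are washed, red cells lysed with NH4Cl, and resuspended at about 5×10^6 cells/0.1 mL in Tris pH 7.4 with NaCl and 1 mM CaCl2. Cells are preincubated with compound 4 min at room temperature.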

Test [6] deals with Rattus norvegicus. In words: Tested in vivo for antiinflammatory activity against chronic adjuvant arthritic rat by prophylactic inhibition 2 degree paw after peroral administration of 9 mg/kg of dose. The test is classed as functional. To be noted: route oral. In a few lines: (§2)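 Prophylactic regimen, rats. Adjuvant is heat-killed Mycobacterium tuberculosis ground to a fine powder in paraffin oil (6 mg/mL); 0.1 mL is injected into the left hind paw. Oral drug is given 1 h before adjuvant challenge, then for 21 consecutive days; controls receive methyl cellulose. Left (1°) and right (2°) hind paw volumes are measured by plethysmograph.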

Test [7] concerns Rattus norvegicus. In words: Compound was tested in vivo for antiinflammatory activity against chronic adjuvant arthritic rat by prophylactic inhibition 1 degree paw after peroral administration of 36 mg/kg of dose. To be noted: po.
Test [8] deals with Rattus norvegicus. The test is described as follows: Tested in vivo for antiinflammatory activity against chronic adjuvant arthritic rat by prophylactic inhibition 1 degree paw after peroral administration of 9 mg/kg of dose. The test is classed as functional. To be noted: route oral. In outline:
as §2

Test [9] has as its system Rattus norvegicus. The test is described as follows: Compound was tested in vivo for antiinflammatory activity against chronic adjuvant arthritic rat by prophylactic inhibition 2 degree paw after peroral administration of 18 mg/kg of dose. The settings on record: po.
In test [10] the test system is Rattus norvegicus. The test is described as follows: Compound was tested in vivo against chronic adjuvant arthritic rat by prophylactic inhibition 2 degree paw. Relative potency with respect to (8-Benzyl-5-hydroxy-1,3-dimethyl-6-propyl-1H,8H-1,3,4b,8,9-pentaaza-fluorene-2,4,7-trione). The test is classed as functional.
In test [11] the test system is Rattus norvegicus. In words: Compound was tested in vivo for antiinflammatory activity against chronic adjuvant arthritic rat by prophylactic inhibition 2 degree paw after peroral administration of 36 mg/kg of dose. The settings on record: po.
For test [12], the system named is Rattus norvegicus. In words: Compound was tested in vivo for antiinflammatory activity against chronic adjuvant arthritic rat by prophylactic inhibition 1 degree paw after peroral administration of 25 mg/kg of dose. The test is classed as functional. The settings on record: route oral.
Test [13] relates to Rattus norvegicus. The test is described as follows: Compound was tested in vivo for antiinflammatory activity against chronic adjuvant arthritic rat by prophylactic inhibition 2 degree paw after peroral administration of 25 mg/kg of dose. The settings on record: route oral. The test is classed as functional.
For test [14], the system named is Rattus norvegicus. In words: Antiinflammatory activity against collagen II arthritis in rats, activity % inhibition in noninjected paw edema. On the set-up: concentration or dose not given beside the values. The test is classed as functional. In outline:
(§3)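 Rats immunised with bovine articular-cartilage type II collagen (dissolved in 0.01 M AcOH for 24 h at 4 °C, dialysed against saline) mixed in equal volume with incomplete Freund's adjuvant. Paws were examined weekly for 7 weeks. An animal counted as arthritic at Δ paw volume ≥8.0 (injected paw) or ≥4.0 (noninjected paw). Bone lesions were scored on lateral-projection foot radiographs. 16 rats/group.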

Test [15] concerns Rattus norvegicus. In words: Antiinflammatory activity against collagen II arthritis in rats, activity% inhibition in injected paw edema. The test is classed as functional. On the set-up: concentration or dose not given beside the values. In outline:
as §3

The species named for test [16] is Rattus norvegicus. In words: Delayed Type hypersensitivity (DTH) is measured by increase in ear thickness 24 hours after antigen injection into pinna. The test is classed as functional.
The species entered for test [17] is Rattus norvegicus. The test is described as follows: Compound was tested for antiinflammatory activity against collagen II arthritis in rats,. The test is classed as functional. In a few lines: as §3
The species entered for test [18] is Rattus norvegicus. In words: Compound was tested for antiinflammatory activity by immune response to collagen II antigen in rats, antibody titer was determined by passive hemagglutinination. The test is classed as functional. In a few lines: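 In rats with bovine type II collagen/incomplete Freund's adjuvant arthritis, the antibody response to collagen II was titred by passive hemagglutination. The delayed-type hypersensitivity component, ear thickness 24 h after intrapinna antigen, was read at day 21.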

The species named for test [19] is Rattus norvegicus. The test is described as follows: compound was tested for antiinflammatory activity against collagen II arthritis in rats,. The test is classed as functional. In a few lines: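 Arthritis induced in rats by injection of bovine articular cartilage type II collagen (dissolved in 0.01 M AcOH, dialysed against saline) mixed 1:1 with incomplete Freund's adjuvant. Paw inflammation checked weekly for 7 weeks. Inhibition = [Δpaw vol(collagen) − Δpaw vol(collagen + drug)]/[Δpaw vol(collagen) − Δpaw vol(ICFA control)] × 100. Bone damage scored by lateral-projection radiography; p ≤ 0.05 by Student's t-test.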

For test [20], the system named is Rattus norvegicus. In words: Compound was tested in vivo for antiinflammatory activity against rats by RPAR(reverse passive Arthus reaction) synovitis method ata dose of 50 mg/kg, po. The test is classed as functional. In outline:
as §1

For test [21], the system named is Rattus norvegicus. In words: Tested in vivo for antiinflammatory activity against chronic adjuvant arthritic rat by prophylactic inhibition 2 degree paw after peroral administration of 10 mg/kg of dose. The test is classed as functional. The settings on record: route oral. In outline: as §2
The test system of test [22] is Rattus norvegicus. In words: Tested in vivo for antiinflammatory activity against chronic adjuvant arthritic rat by prophylactic inhibition 1 degree paw after peroral administration of 10 mg/kg of dose. The test is classed as functional. The settings on record: route oral. In a few lines:
as §2

The structures appear in SMILES notation. Where “and” joins values, the source holds several entries; their conditions need not be identical. Identical values can stand only once.

With `Cn1c(=O)c2c(nc3n(Cc4ccccc4)c(O)c(CC=C4CCCCC4)c(=O)n23)n(C)c1=O`, the inhibition in vivo at 36 mg/kg came to 39% in the test on Rattus norvegicus [1] and 6% in the test on Rattus norvegicus [2]. Besides, the inhibition is 0% in test [3]; 10% and 9% in [5]. In the test on Rattus norvegicus [4], the Inhibition stood at 7%.

In the case of `CCCCc1c(O)n(Cc2ccccc2)c2nc3c(c(=O)n(C)c(=O)n3C)n2c1=O`, the figures for the inhibition in vivo at 9 mg/kg in the test on Rattus norvegicus [6] and in the test with Rattus norvegicus [8] were 55% and 17%, respectively. Besides, the results for the inhibition in vivo at 36 mg/kg with Rattus norvegicus [7] and in the test with Rattus norvegicus [11] were 52% and 79%, respectively. Also, in the test on Rattus norvegicus [4], the Inhibition came to 48%. The inhibition in vivo at 18 mg/kg in the test with Rattus norvegicus [9] turned out to be 64%. For the same compound, the Relative potency in the test with Rattus norvegicus [10] is 2.1.

On to `CSc1ccc(Cn2c(O)c(CC=C(C)C)c(=O)n3c4c(=O)n(C)c(=O)n(C)c4nc23)cc1`, for which the values for the inhibition in vivo at 25 mg/kg in the test on Rattus norvegicus [12] and with Rattus norvegicus [13] were 0% and 63%, respectively.

For the compound `CCCCc1c(O)n(Cc2ccc(F)cc2)c2nc3c(c(=O)n(C)c(=O)n3C)n2c1=O`, the inhibition in vivo at 9 mg/kg in the test with Rattus norvegicus [6] is 59%; in the test on Rattus norvegicus [8], 28%. Further, the inhibition in vivo at 36 mg/kg with Rattus norvegicus [7] and with Rattus norvegicus [11] was 74% each time. In the test with Rattus norvegicus [4], this compound displayed an Inhibition of 27%. Also, the inhibition in vivo at 18 mg/kg in the test on Rattus norvegicus [9] stood at 70%. For the same compound, in the test on Rattus norvegicus [10], the Relative potency is on record as 3.8.

Regarding `CC(C)(S)[C@@H](N)C(=O)O` [PENICILLAMINE], the Inhibition in the test with Rattus norvegicus [14] came to 42.6%; in the test with Rattus norvegicus [15], 36%. Moreover, the DTH in the test listed under Rattus norvegicus [16] was 0.0538 mm. The Positive was determined as 31.5% in the test filed under Rattus norvegicus [17] and 31.3% in the test listed under Rattus norvegicus [19]. For the same compound, the Antibody titer in the test filed under Rattus norvegicus [18] is 10.7.

For the compound `CCOC(=O)c1ccc(Cn2c(O)c(CC=C(C)C)c(=O)n3c4c(=O)n(C)c(=O)n(C)c4nc23)cc1`, the results for the inhibition in vivo at 25 mg/kg in the test with Rattus norvegicus [12] and in the test with Rattus norvegicus [13] were 0% and 10%, respectively.

`Cc1c(O)n(Cc2ccccc2F)c2nc3c(c(=O)n(C)c(=O)n3C)n2c1=O`: at 50 mg/kg the inhibition in vivo in the test with Rattus norvegicus [20] was 0%.

For the compound `C/C=C/Cc1c(O)n(Cc2ccccc2)c2nc3c(c(=O)n(C)c(=O)n3C)n2c1=O`, the inhibition in vivo at 10 mg/kg in the test with Rattus norvegicus [21] worked out at 24%; with Rattus norvegicus [22] it was 17%. The inhibition in test [3] is 49%; in test [5], 26% and 29%. The compound further registered an Inhibition in the test on Rattus norvegicus [4] of 12%.
